Results collected from several papers.
Compare with care: the assays were run in different laboratories.
LATS1: Serine/threonine-protein kinase LATS1 (LATS1, Homo sapiens, UniProt O95835)
KMT5A: N-lysine methyltransferase KMT5A (KMT5A, Homo sapiens, UniProt Q9NQR1)
PRKCB: Protein kinase C beta type (PRKCB, Homo sapiens, UniProt P05771)
ADRA2A: Alpha-2A adrenergic receptor (ADRA2A, Homo sapiens, UniProt P08913)

| Compound | target | effect on | mode | technique | cell line | tested at | inhibition [%] |
| --- | --- | --- | --- | --- | --- | --- | --- |
| COc1cc(-c2cc(-c3ccc(N4CCNCC4)cc3)cnc2C)cc(OC)c1OC | LATS1 | enzyme activity | inhibitor | – | – | 0.1 µM | 4 |
| O=C1C=C2CC3(O)COc4c(ccc(O)c4O)C3=C2C=C1O (centres unmarked) | KMT5A | cell-free assay | – | – | – | 10 µM | 8 |
| O=C(O)c1ncccc1O | Neutrophil collagenase (MMP8, Homo sapiens, UniProt P22894) | enzyme activity | inhibitor | fluorescence | – | 1 mM | ~50 |
| O=C(Oc1cc(O)cc2c1C[C@@H](OC(=O)c1cc(O)c(O)c(O)c1)[C@@H](c1cc(O)c(O)c(O)c1)O2)c1cc(O)c(O)c(O)c1 | KMT5A | cell-free assay | – | – | – | 10 µM | 6 |
| O=C(c1ccc(Cl)cc1)N(Cc1ccccc1)C1CCCCC1 | Cholecystokinin receptor type A (CCKAR, Homo sapiens, UniProt P32238) | cell-free assay | – | – | – | 10 µM | -9.6 |
| COc1cc(-c2cc(-c3ccc(N4CCNCC4)cc3)cnc2N)cc(OC)c1OC | Tyrosine-protein kinase ABL1 (ABL1, Homo sapiens, UniProt P00519, E255K) | enzyme activity | inhibitor | – | – | 1 µM | 94 |
| Cn1cncc1C1=CN(c2ncnc3[nH]cnc23)CCS1 | LATS1 | enzyme activity | inhibitor | radiometric | – | 2 µM | 96.1 |
| COC(=O)/C=C\C(=O)Nc1cc2ccc(O)cc2oc1=O | Histone acetyltransferase p300 (EP300, Homo sapiens, UniProt Q09472) | enzyme activity | inhibitor | radiometric | – | 50 µM | > 90 |
| COc1cc(NC(C)=O)c(Cl)cc1C(=O)Nc1nccs1 | Androgen receptor (AR, Homo sapiens, UniProt P10275) | cell-free assay | – | – | – | 10 µM | -19.5 |
| COc1cc(NC(C)CCCN)c2ncccc2c1 (centres unmarked) | KMT5A | cell-free assay | – | – | – | 10 µM | 28 |
| Cc1ccc(CNC(=O)[C@H](CCc2ccccc2)NC(=O)[C@H](CCc2ccccc2)NC(=O)[C@H](CCc2ccccc2)NC(=O)c2cnc(C)cn2)cc1 | Plasminogen (PLG, Homo sapiens, UniProt P00747) | enzyme activity | inhibitor | – | – | 100 µM | -20 |
| O=C(O[C@@H]1Cc2c(O)cc(O)cc2O[C@@H]1c1cc(O)c(O)c(O)c1-c1c([C@H]2Oc3cc(O)cc(O)c3C[C@H]2O)cc(O)c(O)c1O)c1cc(O)c(O)c(O)c1 | KMT5A | cell-free assay | – | – | – | 10 µM | 17 |
| Cc1ccc(Nc2nccc(N(C)c3ccc4c(C)n(C)nc4c3)n2)cc1S(N)(=O)=O | PRKCB | enzyme activity | inhibitor | – | – | 10 µM | 5 |
| CCCCC(CC)CNC(=N)NC(=N)NCCCCCCNC(=N)NC(=N)NCC(CC)CCCC (centres unmarked) | KMT5A | cell-free assay | – | – | – | 10 µM | 34 |
| COc1cc2ncnc(Nc3ccc(Oc4ccccc4)cc3C)c2cc1OC | PRKCB | enzyme activity | inhibitor | – | – | 1 µM | 7 |
| Oc1cccc(Nc2nc(-c3ccc(F)cc3F)cs2)c1 | ADRA2A | cell-free assay | – | – | – | 10 µM | -22.5 |
| CNC(=O)c1cc(Oc2ccc(NC(=O)Nc3ccc(Cl)c(C(F)(F)F)c3)cc2)ccn1 | PRKCB | enzyme activity | inhibitor | – | – | 10 µM | -3 |
| O=C(O[C@@H]1Cc2c(O)cc(O)cc2O[C@@H]1c1cc(O)c(=O)c2c(O)c(O)cc([C@H]3Oc4cc(O)cc(O)c4C[C@H]3OC(=O)c3cc(O)c(O)c(O)c3)c2c1)c1cc(O)c(O)c(O)c1 | KMT5A | cell-free assay | – | – | – | 10 µM | 26 |
| CN(C)C1CCN(CC#Cc2nn(C3CCCC3)c3nc(NCc4ccccc4)ncc23)C1 (centres unmarked) | Dual specificity mitogen-activated protein kinase kinase 6 (MAP2K6, Homo sapiens, UniProt P52564) | enzyme activity | inhibitor | FRET | – | 10 µM | 8 |
| O=c1c(O)cccc2c([C@H]3Oc4cc(O)cc(O)c4C[C@H]3O)cc(O)c(O)c12 | KMT5A | cell-free assay | – | – | – | 10 µM | 3 |
| CCN(CC)CCNC(=O)c1c(C)[nH]c(/C=C2\C(=O)Nc3ccc(F)cc32)c1C | cAMP-dependent protein kinase catalytic subunit alpha (PRKACA, Bos taurus, UniProt P00517) | enzyme activity | inhibitor | – | – | 0.3 µM | 0 |
| O=C(O)c1cc(O)c2c(c1)[C@H]([C@H]1c3cc(C(=O)O)cc(O)c3C(=O)c3c(O[C@@H]4O[C@H](CO)[C@@H](O)[C@H](O)[C@H]4O)cccc31)c1cccc(O[C@@H]3O[C@H](CO)[C@@H](O)[C@H](O)[C@H]3O)c1C2=O | KMT5A | cell-free assay | – | – | – | 10 µM | 23 |
| O=C(c1ccc(F)cc1)N(Cc1ccccc1)C1CCCCC1 | ADRA2A | cell-free assay | – | – | – | 10 µM | 13 |
| CCN(c1cc(C#CCN2CCOCC2)cc(C(=O)NCc2c(C)cc(C)[nH]c2=O)c1C)[C@H]1CC[C@H](N(C)CCOC)CC1 | Protein arginine N-methyltransferase 6 (PRMT6, Homo sapiens, UniProt Q96LA8) | enzyme activity | inhibitor | – | – | 1 µM | 6 |
| CCN1CCN(Cc2ccc(NC(=O)c3ccc(C)c(/C=C/c4cnc5[nH]ccc5c4OC)c3)cc2C(F)(F)F)CC1 | Serine/threonine-protein kinase greatwall (MASTL, Homo sapiens, UniProt Q96GX5) | target engagement in cells | inhibitor | chemoproteomics | A-375 | 0.5 µM | 0.239 |
| COc1ccc(C(=O)c2coc3c2C(=O)C(=O)C(Cl)=C3)cc1 | Peptide deformylase, mitochondrial (Homo sapiens, UniProt Q9HBH1) | enzyme activity | inhibitor | – | – | 100 µM | ≥ 100 |
